High-throughput results: PubChem, several laboratories
p97 inhibitor – inhibitors of human p97 ATPase, primary screen, biochemical; Transitional endoplasmic reticulum ATPase (Homo sapiens), P55072; recombinant p97 ATPase, Kinase-Glo ATP luminescence, 3 h; inhibition, % at 8 µM; 220,000 tested, 0.42% active; in the data active means inhibition above about 15%
Target sequence (P55072 whole entry, looked up): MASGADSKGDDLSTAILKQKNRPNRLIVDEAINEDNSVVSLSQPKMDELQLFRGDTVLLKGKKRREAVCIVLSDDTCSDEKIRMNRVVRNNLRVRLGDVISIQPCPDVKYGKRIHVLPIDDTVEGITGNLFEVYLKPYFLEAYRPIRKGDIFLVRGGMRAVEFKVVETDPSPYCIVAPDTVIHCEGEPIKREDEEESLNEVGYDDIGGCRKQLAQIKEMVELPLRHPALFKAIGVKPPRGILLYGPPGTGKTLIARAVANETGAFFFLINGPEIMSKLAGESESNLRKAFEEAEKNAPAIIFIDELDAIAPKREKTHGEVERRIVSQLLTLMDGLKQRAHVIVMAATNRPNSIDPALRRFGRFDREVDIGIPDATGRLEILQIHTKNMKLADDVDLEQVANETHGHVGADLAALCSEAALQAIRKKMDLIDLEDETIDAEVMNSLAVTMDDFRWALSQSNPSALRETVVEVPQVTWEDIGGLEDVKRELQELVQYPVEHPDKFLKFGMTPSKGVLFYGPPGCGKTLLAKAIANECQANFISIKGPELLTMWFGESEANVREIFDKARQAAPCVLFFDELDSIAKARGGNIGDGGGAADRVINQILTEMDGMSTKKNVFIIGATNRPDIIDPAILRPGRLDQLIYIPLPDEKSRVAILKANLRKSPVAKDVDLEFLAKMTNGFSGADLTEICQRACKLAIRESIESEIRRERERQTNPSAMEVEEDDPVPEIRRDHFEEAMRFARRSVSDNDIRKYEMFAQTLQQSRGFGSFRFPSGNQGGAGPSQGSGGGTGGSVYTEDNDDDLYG
Runt-SMMHC FRET – inhibitors of RUNX1 Runt–CBFb-SMMHC binding, primary screen, biochemical, FRET, Cerulean-Runt, Venus-CBFb-SMMHC, uHTS | Runt-related transcription factor 1 (Homo sapiens) + Core-binding factor subunit beta … | Cerulean-Runt/Venus-CBFb-SMMHC FRET ratio 530/480, 1 h | inhibition, % at 20 µM | 220,000 tested, 0.74% active;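 active means mean inhibition across duplicate retests at 20 µM reaching about 50%, limit read from the data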;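 further: inhibitors lower the FRET ratio by blocking Runt binding to CBFb-SMMHC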
RanGTP-Impb inh – inhibitors of RanGTP-importin-beta interaction, primary screen, biochemical, FRET, CFP-Ran, YFP-importin-beta, homogeneous; Ran GTPase (GTP-bound) - importin-beta complex; cell-free CFP-Ran/YFP-importin-beta FRET ratio; inhibition, % (concentration not given with the values); 300,000 tested, 1.1% active;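 active means more than half of the replicate wells show a fall in the fluorescence ratio signal beyond about 16%, limit read from the data, passing the limit was not always enough; inconclusive means exactly half of the replicate wells pass the set limit; inactive means fewer than half of replicates pass the limit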
Hck-Nef inh – inhibitors of Nef-activated human Hck kinase, primary screen, biochemical, Z-Lyte FRET, 384-well, Hck-YEEI | Tyrosine-protein kinase HCK (Homo sapiens), P08631 | Recombinant Hck-YEEI plus Nef, Z-Lyte FRET kinase assay | inhibition, % at 20 µM | 220,000 tested, 0.68% active | AID 463187, 2010;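 active means Hck-Nef kinase inhibition above about 50%, limit read from the data; inactive means inhibition below that limit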
TbHK1 inh – Trypanosoma brucei hexokinase 1 inhibitors, primary screen, biochemical, G6PDH-coupled NADH absorbance, MLSCN library | hexokinase 1 [Trypanosoma brucei] | recombinant TbHK1, G6PDH-coupled NADH A340 | inhibition, % at 10 µM | 220,000 tested, 0.11% active | AID 1430, 2008;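 active means inhibition of 50% or more in the single-dose primary screen; inactive means inhibition below 50%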
Runt-CBFb FRET – inhibitors of RUNX1 Runt–CBFb binding, primary screen, biochemical, FRET, Cerulean-Runt, Venus-CBFb, uHTS; Runt-related transcription factor 1 (Homo sapiens) + Core-binding factor subunit beta …; Cerulean-Runt/Venus-CBFb FRET ratio 530/480, 1 h; inhibition, % at 20 µM; 220,000 tested, 0.46% active; AID 1496, 2009;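 active means inhibition over about 50% at 20 µM in the single-dose screen, limit read from the data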
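Measured by: fluorescence energy transfer, 422 nm excitation, 530/480 nm emission; Assay system: Cerulean-Runt domain; Medium: Tris pH 7.5 buffer with BSA; Measure: loss of energy transfer signal; Controls: 5 µM unlabeled CBFb as full-inhibition high control; Incubation: protein complex preformed 1 h, compound exposure 1 h, room temperature, dark.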
Hck-Nef confirm – retest of Hck:Nef kinase inhibitor hits, confirmation, biochemical, Z-Lyte FRET, 384-well, p-Tyr peptide counterscreen | shares compounds with Hck-Nef inh | Recombinant Hck-YEEI:Nef, Z-Lyte FRET kinase assay | calls only at 10 µM | 1,300 tested, 28% active;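 active means average inhibition of at least 50%, with Z-scores no higher than 3 in both the phospho-tyrosine peptide and fluorescence counterscreens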
A number is an active result; n = inactive; u = inconclusive; x = no result shown; + = active, no number. Most compounds without a hit are left out; they make up all but 2.1% or so of the library.

SMILES	p97 inhibitor	Runt-SMMHC FRET	RanGTP-Impb inh	Hck-Nef inh	TbHK1 inh	Runt-CBFb FRET	Hck-Nef confirm
COc1ccc(C2=CC(c3c(C)nn(-c4ccccc4)c3Cl)n3nnnc3N2)cc1OC (stereo unspecified)	n	86	x	n	n	n	x
COc1ccccc1-n1cnc2cc(NCc3ccco3)ccc21	n	n	n	n	n	n	x
COc1ccc(NC(=O)N2CCCC(C(=O)NCc3ccccc3F)C2)cc1 (stereo unspecified)	x	x	n	x	x	x	x
CCn1c(C)nc2cc(C(=O)N/N=C/c3ccc(O)c(O)c3O)ccc21	n	n	n	75	n	n	+
CN(C)Cc1nc2c(c(=O)[nH]1)C1(CCCCC1)Cc1ccccc1-2	n	n	u	n	n	n	x
CC(=O)c1ccc(NC(=S)NC(C)c2ccc(Cl)cc2Cl)cc1 (stereo unspecified)	n	n	n	n	n	n	x
O=C(c1ccc(-c2ccccc2)cc1)N1CCN(c2ccccc2F)CC1	x	x	n	x	x	x	x
CN1/C(=C\C(=S)NC(=O)c2cccc(Br)c2)C(C)(C)c2ccccc21	n	n	n	n	n	n	x
Cc1cccc(Nc2nc(N)nc(CCl)n2)c1	n	n	n	n	n	n	x
CC(=O)COc1ccc2c3c(c(=O)oc2c1C)CCCCC3	n	n	u	n	n	n	x
Cn1nc(C(=O)N2CCCCC2)c2c1-c1ccccc1S(=O)(=O)C2	x	x	n	x	x	x	x
COCCn1c(=NC(=O)c2ccc3c(c2)OCO3)c(C#N)cc2c(=O)n3cccc(C)c3nc21	n	118	43	n	n	105	x
Cc1ccc(CN2C(=O)N/C(=C\c3cccn3-c3cccc(C(=O)O)c3)C2=O)cc1	n	n	n	n	n	n	x
CC(C)CN(Cc1c(O)ccc2c3c(c(=O)oc12)CCC3)CC(C)C	n	100	n	n	n	n	x
COc1ccc(-n2c(N)cc(=O)[nH]c2=O)cc1	n	n	n	52	n	n	n
Cc1cccc(NC(=O)Cn2c(O)c(N=NC(=O)c3ccccc3O)c3ccccc32)c1	n	n	n	51	n	n	+
O=C(Nc1ccccc1)Nc1snnc1C(=O)Nc1cccc(O)c1	n	n	n	60	n	n	+
Cc1[nH]c2ccccc2c1C(=O)CSc1nc2ncc(Cl)cc2[nH]1	n	n	n	72.3	n	n	+
CC(=O)Nc1ccc(N=Cc2c(O)c(C(=O)Nc3ccccc3)cc3ccccc23)cc1	n	n	n	68.9	n	n	n
O=C(NC(=S)Nc1cccc2ncccc12)c1ccco1	n	n	n	n	n	n	x
O=C(Nc1ccc(N2CCCC2)cc1)C(c1ccccc1)c1ccccc1	n	n	n	58.6	n	n	n
Cc1ccc(-c2cc(-c3ccco3)c(C#N)c(=O)[nH]2)cc1	n	n	n	n	n	n	x
CNC(=O)NC(=O)COC(=O)/C=C/c1cccc(Br)c1	n	n	n	n	n	n	x
CCCCn1c(N)c(NCC(C)C)c(=O)[nH]c1=O	n	n	n	n	n	n	x
COc1ccc(C2CC(=O)C3=C(C2)Nc2ccccc2N(C(=O)C2CC2)C3c2cccnc2)cc1OC (stereo unspecified)	n	n	n	n	n	n	x
SMILES	p97 inhibitor	Runt-SMMHC FRET	RanGTP-Impb inh	Hck-Nef inh	TbHK1 inh	Runt-CBFb FRET	Hck-Nef confirm
CCOC(=O)c1cc(-c2ccccc2)sc1NC(=O)COC(=O)c1cccc(S(N)(=O)=O)c1	n	n	n	57.6	n	n	+
Cc1ccc(-c2nc(N)c3c(-c4ccc(C)cc4)nn(C(C)(C)C)c3n2)cc1	n	n	n	n	n	n	x
COCCn1c(C)cc(C(=O)COC(=O)c2ccc(NC(=O)CC#N)cc2)c1C	n	n	n	n	n	n	x
Cc1ccc(-c2csc(NC(=O)c3cccc(C)c3)c2C(=O)O)cc1	x	x	n	x	x	x	x
C=CCN(CC=C)C(=O)c1cc(Cl)ccc1[N+](=O)[O-]	n	n	n	64	n	n	n
Cc1nc(SCC(=O)Nc2ccc3c(c2)OCCO3)c2oc3ccccc3c2n1	n	n	n	81	n	n	n
O=C(N/N=C/c1ccc(OCC(=O)N2CCOCC2)cc1)c1ccccc1Cl	n	n	n	n	n	n	x
COc1cccc(C(=O)Nc2ccc(NC(=O)C(C)(C)C)cn2)c1	n	n	n	n	n	n	x
CCN(CC)CCN1C(=O)c2oc3ccccc3c(=O)c2C1c1ccc(F)cc1 (stereo unspecified)	n	n	n	n	n	n	x
CN(c1ccc(C(=O)N/N=C/c2cccc([N+](=O)[O-])c2)cc1)S(=O)(=O)c1ccccc1	x	x	27.7	x	x	x	x
CCc1nnc(NS(=O)(=O)c2ccc(N/C=C/C(=O)c3ccc(OC)cc3)cc2)s1	n	50	n	n	n	n	x
O=C1C=C(NCCOC23CC4CC(CC(C4)C2)C3)C2(CCCCC2)O1	n	n	n	n	n	n	x
Cc1cccc(NC(=S)NNC(=O)CCn2cc(C)cn2)c1	n	n	n	n	n	n	x
CCOC(=O)c1ccc2c(c1)C1C=CCC1C(C(=O)O)N2 (stereo unspecified)	n	n	x	59.2	n	n	+
C=CCc1ccccc1OCC(O)CNC(=O)c1ccccc1C(=O)O (stereo unspecified)	n	n	n	n	n	n	x
O=C1NC(c2ccc3c(c2)OCO3)Nc2ccccc21 (stereo unspecified)	n	n	n	n	n	n	x
CSCCC(=O)N1CCC(n2nccc2NC(=O)c2ccc3c(c2)OCO3)CC1	x	x	n	x	x	x	x
N/C(=N\N=C\c1ccnc2ccccc12)SC1CC(=O)N(c2ccc(Br)cc2)C1=O (stereo unspecified)	n	n	n	66	n	n	+
CC(=O)C1=C(c2ccccc2)OC(N)=C(C#N)C1c1ccccc1F (stereo unspecified)	n	n	n	n	n	n	x
COC1OC(COC(=O)c2ccccc2)C(OC(=O)c2ccccc2)C1OC(=O)c1ccccc1 (stereo unspecified)	x	x	n	x	x	x	x
CC(C)(C)n1nc(-c2ccc(Cl)cc2)c2c(N)ncnc21	n	n	u	105	n	n	+
Nc1c2c(=O)oc(-c3ccccc3)cc2nn1-c1ccccc1	n	n	n	67	n	n	n
CCSc1ccc(-c2nn(-c3ccccc3)cc2/C=C(/C#N)C(=O)NCCCOC)cc1	n	60	x	n	n	n	x
Fc1cccc(/C=N/Nc2ncnc3nc[nH]c23)c1	n	n	n	65	n	n	+
CCN1CCCc2cc(CN(CCN3CCOCC3)C(=S)Nc3ccccc3C)ccc21	n	n	n	57	n	n	n
CC1=NN(C(=O)COc2ccccc2)C(O)(c2ccccc2)C1 (stereo unspecified)	n	n	n	n	n	n	x
